Data set [1] is filed under the species Homo sapiens. The experiment in a line: Inhibition of human P-gp expressed in mouse T-cell lymphoma assessed as ratio of rhodamine 123 uptake in P-gp expressing cells to rhodamine 123 uptake in non P-gp expressing cells at 10 uM by flow cytometric analysis relative to control. The data set is classed as cell-based. The essentials: (§1)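 Rhodamine 123 uptake is read by flow cytometry in the parental mouse T-lymphoma line and in the colchicine-selected subline expressing human P-gp, with or without inhibitor. Fluorescence in each line is first normalized to the untreated control of that line. The FAR value is then calculated as subline fluorescence divided by parental-line fluorescence.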
A general note: Flow cytometry measures light scatter and fluorescence of single cells or particles in a stream.

The species entered for data set [2] is Homo sapiens. The experiment in a line: Inhibition of human P-gp expressed in mouse T-cell lymphoma assessed as ratio of rhodamine 123 uptake in P-gp expressing cells to rhodamine 123 uptake in non P-gp expressing cells at 1 uM by flow cytometric analysis relative to control. The data set is classed as cell-based. The method in brief: as §1
Data set [3] is described as follows: Cytotoxicity against mouse T-cell lymphoma assessed as reduction of cell viability after 24 hrs by MTT assay. The method in brief: (§2)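 MTT viability assay, with formazan formation by mitochondrial dehydrogenases as the read-out. Cells are the parental mouse T-lymphoma line or its retrovirally transfected subline expressing human P-gp, which is kept under colchicine. Cells are incubated with varying concentrations of compound for 24 or 48 h. IC50 is derived from the reduction in viability.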

A short description of data set [4]: Cellular uptake in mouse T-cell lymphoma assessed as fluorescence ratio at 100 uM by flow cytometric analysis. The data set is classed as ADME. The note with it: in vitro. The method in brief: (§3)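 Cells are the parental mouse T-lymphoma line and its subline transfected retrovirally with human P-gp, which is maintained under colchicine selection. The fluorescent test compound is added at 50 or 100 µM. Intrinsic compound fluorescence taken up by the cells is read by flow cytometry. The ratio relates the uptake in the P-gp-expressing subline to that in the parental line. Values are means of three determinations.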

Data set [5] can be described thus: Cytotoxicity against mouse T-cell lymphoma assessed as reduction of cell viability after 48 hrs by MTT assay. The essentials: as §2
(In general: Tetrazolium assays rely on reduction of a dye to a coloured formazan, in cell work by metabolically active cells.)

For data set [6], the species on record is Homo sapiens. Put plainly: Activity at human P-gp expressed in mouse T-cell lymphoma assessed as fluorescence ratio at 50 uM by flow cytometric analysis. The essentials: as §3
Data set [7] is filed under the species Homo sapiens. Put plainly: Activity at human P-gp expressed in mouse T-cell lymphoma assessed as fluorescence ratio at 100 uM by flow cytometric analysis. The method in brief: as §3
Data set [8] can be described thus: Cytotoxicity against mouse T-cell lymphoma expressing human P-gp assessed as reduction of cell viability after 24 hrs by MTT assay. The data set is classed as ADME. The essentials:
as §2

Data set [9] in a line: Cellular uptake in mouse T-cell lymphoma assessed as fluorescence ratio at 50 uM by flow cytometric analysis. The data set is classed as ADME. As to conditions: in vitro. The essentials: as §3
The nature of data set [10]: Cytotoxicity against mouse T-cell lymphoma expressing human P-gp assessed as reduction of cell viability after 48 hrs by MTT assay. The data set is classed as ADME. The method in brief: as §2

The source of these data is ChEMBL document CHEMBL3596125, “Discovery of substituted 1,4-dihydroquinolines as novel promising class of P-glycoprotein inhibitors: First structure-activity relationships and bioanalytical studies” (Bioorg Med Chem Lett, 2015).

For orientation: IC50 means the concentration that gives 50% inhibition.

Take `CCOC(=O)C1=CN(Cc2ccccc2)c2ccccc2C1c1ccc(OC)cc1` (stereo unspecified): the values for the Ratio in the data set listed under Homo sapiens [1] and in the data set listed under Homo sapiens [2] were 5.52 and 1.27, respectively.

As for `CCOC(=O)C1=CN(Cc2ccccc2)c2ccccc2C1c1ccccc1` (stereo unspecified), the Ratio in the data set listed under Homo sapiens [1] amounted to 2.86; in the data set filed under Homo sapiens [2], 0.79.

As for `COc1ccc(CCN(C)CCCC(C#N)(c2ccc(OC)c(OC)c2)C(C)C)cc1OC` (stereo unspecified), the Ratio in the data set filed under Homo sapiens [1] came out at 4.98; in the data set listed under Homo sapiens [2] it was 1.46.

As for `CCOC(=O)C1=CN(Cc2ccccc2)c2ccccc2C1c1ccc(OC)c(OC)c1` (stereo unspecified), the IC50 in [3], in [5], in data set [8] and in data set [10] was above 160 µM in each case. The Ratio in data set [4] came out at 1.07; in the data set listed under Homo sapiens [1], 12.8; in the data set filed under Homo sapiens [2], 3.42; in the data set filed under Homo sapiens [6], 1.06; in the data set listed under Homo sapiens [7], 1.07; in data set [9], 1.06.

In the case of `CCOC(=O)C1=CN(Cc2ccc(OC)cc2)c2ccccc2C1c1cccc(OC)c1` (stereo unspecified), the Ratio in the data set filed under Homo sapiens [1] stood at 10.3; in the data set filed under Homo sapiens [2], 2.03.

On to `CCOC(=O)C1=CN(Cc2cccc(OC)c2)c2ccccc2C1c1ccc(OC)cc1` (stereo unspecified), for which the Ratio in the data set listed under Homo sapiens [1] came out at 9.95; in the data set listed under Homo sapiens [2], 2.23.

Consider `CCOC(=O)C1=CN(Cc2cccc(OC)c2)c2ccccc2C1c1cccc(OC)c1` (stereo unspecified), for which the Ratio turned out to be 9.68 in the data set filed under Homo sapiens [1] and 2.26 in the data set listed under Homo sapiens [2].

With `CCOC(=O)C1=CN(Cc2ccc(OC)cc2)c2ccccc2C1c1ccc(OC)cc1` (stereo unspecified), the Ratio stood at 12.4 in the data set filed under Homo sapiens [1] and 2.55 in the data set filed under Homo sapiens [2].

For `CCOC(=O)C1=CN(Cc2ccccc2)c2ccccc2C1c1cccc(OC)c1` (stereo unspecified), the IC50 in data set [3], in [5], in data set [8] and in [10] was above 160 µM throughout. The Ratio in data set [4] amounted to 0.99; in the data set listed under Homo sapiens [1], 7.43; in the data set listed under Homo sapiens [2], 1.55; in the data set listed under Homo sapiens [6], 1.03; in the data set filed under Homo sapiens [7], 0.99; in data set [9], 1.03.

Regarding `CCOC(=O)C1=CN(Cc2ccccc2)c2ccccc2C1c1cc(OC)cc(OC)c1` (stereo unspecified), the figures for the Ratio in the data set listed under Homo sapiens [1] and in the data set listed under Homo sapiens [2] were 10.5 and 2.96, respectively.
